Experimental data: paper PMC11362799 (The Journal of Biological Chemistry, 2024)

Molecular target: T1, human Gal-4C (Homo sapiens, UniProt P56470)
T1 sequence (P56470 179-323): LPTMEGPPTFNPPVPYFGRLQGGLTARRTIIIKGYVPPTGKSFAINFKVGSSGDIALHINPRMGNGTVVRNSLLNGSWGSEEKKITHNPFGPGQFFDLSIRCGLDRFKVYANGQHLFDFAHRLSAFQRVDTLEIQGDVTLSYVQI
Assay: Competitive solid-phase assay: Gal-4C binding to immobilized asialofetuin
Summary of the method: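 Human Gal-4C (residues 179–323, C-terminal His-tag, E. coli BL21) at 60 μg/ml final was preincubated 2 h at 37 °C with serially diluted glycan inhibitors; lactose was the reference. Mixtures went onto wells coated overnight at 4 °C with 10 µg/ml ASF (carbonate, pH 9.6) and BSA-blocked, for 2 h at 37 °C. Detection: biotinylated anti-Gal-4, HRP-streptavidin, TMB, A450. Values are means ± SEM from a representative of three experiments.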

IC50: 7 mM
Structure (SMILES): OC[C@H]1O[C@@H](O[C@H]2[C@H](O)[C@@H](O)C(O)O[C@@H]2CO)[C@H](O)[C@@H](O)[C@H]1O (mixture of isomers) [lactose]
